From ChEMBL document CHEMBL2412964, “Discovery of novel tetrahydro-pyrazolo [4,3-c] pyridines for the treatment of neuropathic pain: synthesis and neuropharmacology” (Eur J Med Chem, 2013)

Legend:
[1] = system: Mus musculus; assay: Neurotoxicity in Swiss albino mouse assessed as minimal motor impairment at 300 mg/kg after 4 hrs by rotarod test; format: toxicity, organism-based; set-up: dose 300 mg/kg; conditions: in vivo
Method in brief: (§1)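 Swiss albino mice of either sex, 20-25 g, dosed at 30, 100 and 300 mg/kg, three per group. Minimal motor impairment scored by rotarod at 0.5 and 4.0 h after dosing. Reported value is the lowest dose giving impairment in half or more of the mice.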

[2] = system: Mus musculus; assay: Antinociceptive activity in Swiss albino mouse assessed as inhibition of acetic acid-induced writhing at 5 mg/kg administered 30 mins prior to acetic acid-challenge measured for 30 mins relative to control; format: functional
[3] = system: Mus musculus; assay: Neurotoxicity in Swiss albino mouse assessed as minimal motor impairment at 300 mg/kg after 0.5 hrs by rotarod test; format: toxicity, organism-based; set-up: dose 300 mg/kg; conditions: in vivo; method in brief: as §1
[4] = system: Mus musculus; assay: Antinociceptive activity in Swiss albino mouse assessed as inhibition of formalin-induced flinching at 5 mg/kg administered 30 mins prior to test measured for 10 to 30 mins relative to control; format: functional
[5] = system: Mus musculus; assay: Antinociceptive activity in Swiss albino mouse assessed as inhibition of formalin-induced flinching at 5 mg/kg administered 30 mins prior to test measured up to 5 mins relative to control; format: functional
[6] = system: Mus musculus; assay: Antinociceptive activity in Swiss albino mouse assessed as inhibition of formalin-induced flinching at 100 mg/kg administered 30 mins prior to test measured up to 5 mins relative to control; format: functional
[7] = system: Rattus norvegicus; assay: Antinociceptive activity in Wistar rat partial sciatic nerve ligation model assessed as reversal of spontaneous pain response at 100 mg/kg, ip after 120 mins (reference value: 1.2 +/- 0.1%); format: functional; conditions: route intraperitoneal
[8] = system: Rattus norvegicus; assay: Antinociceptive activity in Wistar rat chronic constriction injury model assessed as reversal of cold allodynia at 100 mg/kg, ip after 30 mins (reference value: 0.6 +/- 2.7%); format: functional; conditions: route intraperitoneal
[9] = system: Rattus norvegicus; assay: Antinociceptive activity in Wistar rat partial sciatic nerve ligation model assessed as reversal of tactile allodynia at 100 mg/kg, ip after 60 mins (reference value: 12.5 +/- 1.2%); format: functional; conditions: route intraperitoneal
[10] = system: Rattus norvegicus; assay: Antinociceptive activity in Wistar rat chronic constriction injury model assessed as reversal of spontaneous pain response at 100 mg/kg, ip after 30 mins (reference value: 8.9 +/- 4.6%); format: functional; conditions: route intraperitoneal
[11] = system: Rattus norvegicus; assay: Antinociceptive activity in Wistar rat partial sciatic nerve ligation model assessed as reversal of cold allodynia at 100 mg/kg, ip after 60 mins (reference value: 2.5 +/- 0.3%); format: functional; conditions: route intraperitoneal
[12] = system: Rattus norvegicus; assay: Antinociceptive activity in Wistar rat chronic constriction injury model assessed as reversal of tactile allodynia at 100 mg/kg, ip after 30 mins (reference value: 3.4 +/- 0.8%); format: functional; conditions: route intraperitoneal
[13] = system: Rattus norvegicus; assay: Antinociceptive activity in Wistar rat chronic constriction injury model assessed as reversal of mechanical allodynia at 100 mg/kg, ip after 60 mins (reference value: 4.9 +/- 1.0%); format: functional; conditions: route intraperitoneal
[14] = system: Mus musculus; assay: Antinociceptive activity in Swiss albino mouse assessed as inhibition of formalin-induced flinching at 100 mg/kg administered 30 mins prior to test measured for 10 to 30 mins relative to control; format: functional
[15] = system: Rattus norvegicus; assay: Antinociceptive activity in Wistar rat chronic constriction injury model assessed as reversal of tactile allodynia at 100 mg/kg, ip after 120 mins (reference value: 4.1 +/- 2.1%); format: functional; conditions: route intraperitoneal
[16] = system: Rattus norvegicus; assay: Antinociceptive activity in Wistar rat partial sciatic nerve ligation model assessed as reversal of spontaneous pain response at 100 mg/kg, ip after 30 mins (reference value: 3.2 +/- 0.3%); format: functional; conditions: route intraperitoneal
[17] = system: Rattus norvegicus; assay: Antinociceptive activity in Wistar rat partial sciatic nerve ligation model assessed as reversal of tactile allodynia at 100 mg/kg, ip after 30 mins (reference value: 7.7 +/- 0.7%); format: functional; conditions: route intraperitoneal
[18] = system: Rattus norvegicus; assay: Antinociceptive activity in Wistar rat partial sciatic nerve ligation model assessed as reversal of cold allodynia at 100 mg/kg, ip after 120 mins (reference value: 1.5 +/- 0.5%); format: functional; conditions: route intraperitoneal
[19] = system: Rattus norvegicus; assay: Antinociceptive activity in Wistar rat partial sciatic nerve ligation model assessed as reversal of spontaneous pain response at 100 mg/kg, ip after 60 mins (reference value: 2.9 +/- 0.3%); format: functional; conditions: route intraperitoneal
[20] = system: Rattus norvegicus; assay: Antinociceptive activity in Wistar rat chronic constriction injury model assessed as reversal of cold allodynia at 100 mg/kg, ip after 120 mins (reference value: 5.4 +/- 1.9%); format: functional; conditions: route intraperitoneal
[21] = system: Rattus norvegicus; assay: Antinociceptive activity in Wistar rat partial sciatic nerve ligation model assessed as reversal of mechanical allodynia at 100 mg/kg, ip after 30 mins (reference value: 2.9 +/- 0.3%); format: functional; conditions: route intraperitoneal
[22] = system: Mus musculus; assay: Antinociceptive activity in Swiss albino mouse assessed as inhibition of acetic acid-induced writhing at 100 mg/kg administered 30 mins prior to acetic acid-challenge measured for 30 mins relative to control; format: functional
Method in brief: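 Swiss albino mice (20–25 g, either sex); writhing induced by i.p. 0.1 mL of 2.0% v/v acetic acid given half an hour after test compound dosing.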

[23] = system: Rattus norvegicus; assay: Antinociceptive activity in Wistar rat partial sciatic nerve ligation model assessed as reversal of cold allodynia at 100 mg/kg, ip after 30 mins (reference value: 4.1 +/- 1.0%); format: functional; conditions: route intraperitoneal
[24] = system: Rattus norvegicus; assay: Antinociceptive activity in Wistar rat chronic constriction injury model assessed as reversal of mechanical allodynia at 100 mg/kg, ip after 30 mins (reference value: 4.7 +/- 2.1%); format: functional; conditions: route intraperitoneal
[25] = system: Rattus norvegicus; assay: Antinociceptive activity in Wistar rat chronic constriction injury model assessed as reversal of cold allodynia at 100 mg/kg, ip after 60 mins (reference value: 6.3 +/- 1.9%); format: functional; conditions: route intraperitoneal
[26] = system: Rattus norvegicus; assay: Antinociceptive activity in Wistar rat chronic constriction injury model assessed as reversal of mechanical allodynia at 100 mg/kg, ip after 120 mins (reference value: 5.3 +/- 0.5%); format: functional; conditions: route intraperitoneal
[27] = system: Rattus norvegicus; assay: Antinociceptive activity in Wistar rat partial sciatic nerve ligation model assessed as reversal of mechanical allodynia at 100 mg/kg, ip after 120 mins (reference value: 2.9 +/- 0.3%); format: functional; conditions: route intraperitoneal
[28] = system: Rattus norvegicus; assay: Antinociceptive activity in Wistar rat partial sciatic nerve ligation model assessed as reversal of tactile allodynia at 100 mg/kg, ip after 120 mins relative to control; format: functional; conditions: route intraperitoneal
[29] = system: Rattus norvegicus; assay: Antinociceptive activity in Wistar rat chronic constriction injury model assessed as reversal of spontaneous pain response at 100 mg/kg, ip after 120 mins (reference value: 4.5 +/- 0.2%); format: functional; conditions: route intraperitoneal
[30] = species on record: Mus musculus; assay: Neurotoxicity in Swiss albino mouse assessed as minimal motor impairment after 4 hrs by rotarod test; format: toxicity, organism-based; conditions: in vivo
Method in brief: (§2)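 Mice, either sex, 20-25 g, dosed at 30, 100 and 300 mg/kg. Minimal motor impairment was scored on the rotarod at 0.5 and 4.0 h. Value reported is the minimum dose showing the effect in half or more of three mice per group.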

[31] = system: Rattus norvegicus; assay: Antinociceptive activity in Wistar rat chronic constriction injury model assessed as reversal of tactile allodynia at 100 mg/kg, ip after 60 mins (reference value: 1.3 +/- 0.3%); format: functional; conditions: route intraperitoneal
[32] = system: Rattus norvegicus; assay: Antinociceptive activity in Wistar rat chronic constriction injury model assessed as reversal of spontaneous pain response at 100 mg/kg, ip after 60 mins (reference value: 4.6 +/- 0.6%); format: functional; conditions: route intraperitoneal
[33] = species on record: Mus musculus; assay: Neurotoxicity in Swiss albino mouse assessed as minimal motor impairment after 0.5 hrs by rotarod test; format: toxicity, organism-based; conditions: in vivo; method in brief: as §2
[34] = system: Rattus norvegicus; assay: Antinociceptive activity in Wistar rat partial sciatic nerve ligation model assessed as reversal of mechanical allodynia at 100 mg/kg, ip after 60 mins (reference value: 2.8 +/- 0.3%); format: functional; conditions: route intraperitoneal

COc1ccc2c(c1)c(CC(=O)O)c(C)n2C(=O)c1ccc(Cl)cc1 [INDOMETHACIN]
Activity [1]: Non-toxic | inhibition in vivo at 5 mg/kg [2]: 96.1% | Activity [3]: Non-toxic | inhibition in vivo at 5 mg/kg [4]: 72.1% | inhibition in vivo at 5 mg/kg [5]: 4.7%

CCN1CCc2c(c(C)nn2C(=O)Nc2cc(C)ccc2C)C1
inhibition in vivo at 100 mg/kg [6]: 2.6% | Activity [7]: 4.8% | Activity [8]: 18.4% | Activity [9]: 16% | Activity [10]: 23.6% | Activity [11]: 14.8% | Activity [12]: 17.3% | Activity [13]: 20.7% | inhibition in vivo at 100 mg/kg [14]: 55.8% | Activity [15]: 2.2% | Activity [16]: 7.5% | Activity [17]: 27.6% | Activity [18]: 12% | Activity [19]: 11.1% | Activity [20]: 14.1% | Activity [21]: 39.6% | inhibition in vivo at 100 mg/kg [22]: 62.2% | Activity [23]: 17.1% | Activity [24]: 3.8% | Activity [25]: 18.7% | Activity [26]: 16.8% | Activity [27]: 14.6% | Activity [28]: 3.5% | Activity [29]: 27.7% | MLD [30]: 300 mg/kg | Activity [31]: 9.9% | Activity [32]: 33.3% | MLD [33]: 300 mg/kg | Activity [34]: 20.8%
